The source of these data is ChEMBL document CHEMBL1799937, “Streptothricin derivatives from Streptomyces sp. I08A 1776” (J Nat Prod, 2011).

SMILES strings stand for the structures. Converted amounts (≈) assume the structure as drawn.

The test system of assay [1] is Mycolicibacterium smegmatis. As to the kind of experiment: Antibacterial activity against Mycobacterium smegmatis MC2 155 after 24 hrs by broth dilution method. The class given is functional. The following applies: str. MC2 155, 24 h. In short, it runs like this:
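CLSI broth microdilution MIC. Medium: Middlebrook 7H9 broth. Serial 2-fold dilutions give final concentrations of 128 to 0.125 μg/mL. Final inoculum is 1 × 10^5 cfu/mL. Incubation is 24 h at 37 °C. MIC is the lowest concentration with no visible growth. Levofloxacin serves as positive control.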
(In broth dilution the organism is exposed to a series of concentrations in liquid medium.)

Assay [2] concerns Pseudomonas aeruginosa. The experiment in a line: Antibacterial activity against Pseudomonas aeruginosa ATCC 27853 after 24 hrs by broth dilution method. The class given is functional. The following applies: ATCC 27853, 24 h. An outline of the steps: (§1)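 CLSI broth microdilution in Mueller-Hinton broth, with levofloxacin as positive control. Final inoculum was 1 × 10^5 cfu/mL. Compounds were tested at final concentrations from 128 to 0.125 μg/mL in 2-fold serial dilutions. Plates were incubated for 24 h at 37 °C. MIC was read as the lowest concentration giving no visible growth.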

Assay [3] concerns Staphylococcus aureus. As to the kind of experiment: Antibacterial activity against Staphylococcus aureus ATCC 25923 after 24 hrs by broth dilution method. Type of assay: functional. The following applies: ATCC 25923, 24 h. In short, it runs like this: as §1
Assay [4] concerns Candida albicans. The experiment in a line: Antifungal activity against Candida albicans ATCC 10231 after 24 hrs by broth dilution method. The following applies: ATCC 10231, 24 h. Type of assay: functional. In short, it runs like this:
as §1

The subject of assay [5] is Bacillus subtilis. As to the kind of experiment: Antibacterial activity against Bacillus subtilis ATCC 6633 after 24 hrs by broth dilution method. The following applies: ATCC 6633, 24 h. Type of assay: functional. An outline of the steps:
as §1

The test system of assay [6] is Escherichia coli. As to the kind of experiment: Antibacterial activity against Escherichia coli ATCC 25922 after 24 hrs by broth dilution method. Type of assay: functional. The following applies: ATCC 25922, 24 h. An outline of the steps:
as §1

Assay [7] relates to Mycobacterium tuberculosis. The experiment in a line: Antibacterial activity against Mycobacterium tuberculosis H37Rv after 14 days by broth dilution method. The class given is functional. The following applies: 336 h. An outline of the steps: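 Broth microdilution per CLSI in Middlebrook 7H9 broth. Compounds run at final 128 to 0.125 μg/mL (2-fold series) against an inoculum of 1 × 10^5 cfu/mL final. Plates incubated 14 days at 37 °C. Endpoint is the lowest concentration without visible growth. Levofloxacin is the positive control.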

Assay [8] concerns Enterococcus faecalis. As to the kind of experiment: Antibacterial activity against Enterococcus faecalis ATCC 29212 after 24 hrs by broth dilution method. The class given is functional. The following applies: ATCC 29212, 24 h. In short, it runs like this:
as §1

The test system of assay [9] is HepG2. As to the kind of experiment: Cytotoxicity against human […] cells after 96 hrs by MTT assay. Type of assay: functional, cell-based. The following applies: HepG2, 96 h.
Assay [10] concerns A549. The experiment in a line: Cytotoxicity against human A549 cells after 96 hrs by MTT assay. The class given is functional, cell-based. The following applies: A549, 96 h. (In general: Tetrazolium assays rely on reduction of a dye to a coloured formazan, in cell work by metabolically active cells.)
Assay [11] relates to Morganella morganii. The experiment in a line: Antibacterial activity against multidrug-resistant Morganella morganii 07-09 after 24 hrs by broth dilution method. Type of assay: functional. The following applies: 07-09, 24 h. In short, it runs like this: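 Mueller-Hinton broth microdilution following CLSI. Strains came from ATCC or clinical isolates. Final compound range 128 to 0.125 μg/mL by 2-fold dilution, inoculum 1 × 10^5 cfu/mL final. Incubated 24 h at 37 °C. MIC read as the lowest concentration showing no visible growth. Levofloxacin is the positive control.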

Assay [12] deals with HeLa. As to the kind of experiment: Cytotoxicity against human HeLa cells after 96 hrs by MTT assay. Type of assay: functional, cell-based.

On to `CC(=O)N[C@@H](CCCNC(=O)C[C@@H](N)CCCNC(=O)C[C@@H](N)CCCN)CC(=O)N[C@@H]1[C@H](O)[C@@H](OC(N)=O)[C@@H](CO)O[C@H]1NC1=N[C@@H]2C(=O)NC[C@@H](O)[C@H]2N1`, for which the MIC in assay [1], in assay [2], in [3], in assay [4], in assay [5] and in assay [6] was more than 128 µg/mL in each case. The minimal inhibitory concentration (MIC) in [7], in assay [8] and in assay [11] was more than 128 µg/mL in each case. For the same compound, the IC50 in assay [9], in [10] and in assay [12] was more than 10 µM in each case.

Consider `CC(=O)N[C@@H](CCCN)CC(=O)N[C@@H]1[C@H](O)[C@@H](O)[C@@H](COC(N)=O)O[C@H]1/N=C1\N[C@@H]2[C@H](O)CNC(=O)[C@H]2N1`, for which the MIC in [1], in assay [2], in assay [3], in assay [4], in [5] and in assay [6] was more than 128 µg/mL in each case. Further, the MIC in assay [7], in assay [8] and in assay [11] was more than 128 µg/mL in each case. Moreover, the IC50 in assay [9], in [10] and in [12] was more than 10 µM in each case.

On to `C[C@H]1COc2c(N3CCN(C)CC3)c(F)cc3c(=O)c(C(=O)O)cn1c23.C[C@H]1COc2c(N3CCN(C)CC3)c(F)cc3c(=O)c(C(=O)O)cn1c23.O` [LEVOFLOXACIN], for which the MIC (commonly the least concentration at which growth counts as inhibited) in assay [1] is 1 µg/mL; in assay [2], 0.25 µg/mL; in assay [3], 0.12 µg/mL; in assay [4] it was more than 128 µg/mL; in assay [5] it was 0.12 µg/mL; in assay [7], 0.5 µg/mL. Further, the MIC in assay [8] worked out at 0.5 µg/mL; in assay [11], 16 µg/mL.

For `CC(=O)N[C@@H](CCCN)CC(=O)N[C@@H]1[C@H](O)[C@@H](O)[C@@H](COC(N)=O)O[C@@H]1/N=C1\N[C@@H]2[C@H](O)CNC(=O)[C@H]2N1`, the MIC in [1], in assay [2], in [3], in assay [4], in assay [5] and in assay [6] was more than 128 µg/mL each time. In addition, the MIC in assay [7], in assay [8] and in assay [11] was more than 128 µg/mL each time. In addition, the IC50 in assay [9], in assay [10] and in assay [12] was more than 10 µM throughout.

For `CC(=O)N[C@@H](CCCNC(=O)C[C@@H](N)CCCN)CC(=O)N[C@@H]1[C@H](O)[C@@H](OC(N)=O)[C@@H](CO)O[C@H]1/N=C1\N[C@@H]2[C@H](O)CNC(=O)[C@H]2N1`, the MIC in [1], in assay [2], in [3], in [4], in [5] and in assay [6] was more than 128 µg/mL each time. Also, the MIC in [7], in [8] and in assay [11] was more than 128 µg/mL in each case. The IC50 in [9], in assay [10] and in [12] was more than 10 µM in each case.

`NCCC[C@H](N)CC(=O)NCCC[C@H](N)CC(=O)N[C@@H]1[C@H](O)[C@@H](O)[C@@H](COC(N)=O)O[C@H]1/N=C1\N[C@@H]2[C@H](O)CNC(=O)[C@H]2N1`: the MIC was 64 µg/mL (≈ 101 µM) in [1]; more than 128 µg/mL in assay [2]; more than 128 µg/mL in assay [3]; 32 µg/mL (≈ 50.7 µM) in [4]; 16 µg/mL (≈ 25.4 µM) in assay [5]; more than 128 µg/mL in [6]. Moreover, the MIC in assay [7], in [8] and in assay [11] was more than 128 µg/mL each time. In addition, the IC50 in [9], in assay [10] and in assay [12] was more than 10 µM in each case.

Consider `CC(=O)N[C@@H](CCCN)CC(=O)N[C@@H]1[C@H](O)[C@@H](O)[C@@H](COC(N)=O)O[C@H]1/N=C1\N[C@@H]2[C@H](O)CNC(=O)[C@@H]2N1`, for which the MIC in [1], in assay [2], in assay [3], in assay [4], in [5] and in [6] was more than 128 µg/mL in each case. For the same compound, the MIC in assay [7], in assay [8] and in [11] was more than 128 µg/mL each time. The IC50 in assay [9], in assay [10] and in [12] was more than 10 µM each time.

`NCCC[C@H](N)CC(=O)NCCC[C@H](N)CC(=O)N[C@@H]1[C@H](O)[C@@H](OC(N)=O)[C@@H](CO)O[C@H]1NC1=N[C@@H]2C(=O)NC[C@@H](O)[C@H]2N1` [STREPTOTHRICIN E]: the MIC turned out to be 4 µg/mL (≈ 6.34 µM) in [1]; 64 µg/mL (≈ 101 µM) in [2]; 4 µg/mL (≈ 6.34 µM) in assay [3]; 1 µg/mL (≈ 1.59 µM) in assay [4]; 1 µg/mL (≈ 1.59 µM) in [5]; 16 µg/mL (≈ 25.4 µM) in assay [6]. The MIC in [7] amounted to 16 µg/mL (≈ 25.4 µM); in [8], 64 µg/mL (≈ 101 µM); in assay [11], 4 µg/mL (≈ 6.34 µM). The IC50 in assay [9], in assay [10] and in assay [12] was more than 10 µM each time.

As for `CC(=O)N[C@@H](CCCN)CC(=O)N[C@@H]1[C@H](O)[C@@H](O)[C@@H](COC(N)=O)O[C@H]1/N=C1\N[C@H]([C@H](O)CN)[C@@H](C(=O)O)N1`, the MIC in [1], in [2], in assay [3], in [4], in [5] and in [6] was more than 128 µg/mL throughout. Besides, the MIC in [7], in assay [8] and in [11] was more than 128 µg/mL throughout. Also, the IC50 in [9], in [10] and in assay [12] was more than 10 µM each time.
